From ChEMBL document CHEMBL3120102, “Structure-based design, synthesis and biological evaluation of novel anthra[1,2-d]imidazole-6,11-dione homologues as potential antitumor agents” (2013)

Legend:
CCRF-CEM = experiment: Cytotoxicity against human CCRF-CEM cells assessed as cell growth at 10 uM after 48 hrs by SRB assay; type: functional; settings: read-out: Activity
OVCAR-3 = experiment: Cytotoxicity against human OVCAR3 cells assessed as cell growth at 10 uM after 48 hrs by SRB assay; type: functional; settings: OVCAR-3, 48 h, read-out: Activity
Method in brief: (§1)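 First stage of the NCI 60 human tumour cell line screen: a single dose is tested against every line. Cell growth is read as cellular protein by sulforhodamine B colorimetry after 48 h of drug exposure, with reference to a time-zero control and to untreated plates.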

[1] = Cytotoxicity against human UACC257 cells assessed as cell growth at 10 uM after 48 hrs by SRB assay; type: functional; settings: UACC-257, 48 h, read-out: Activity
Method in brief: (§2)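 First stage of the NCI 60 human tumour cell line screen, with each compound tested at a single dose of 10. Cellular protein measured by sulforhodamine B colorimetry after 48 h drug exposure. Growth is calculated against a time-zero cell control and against plates not exposed to drug.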

[2] = Cytotoxicity against human OVCAR5 cells assessed as cell growth at 10 uM after 48 hrs by SRB assay; type: functional; settings: OVCAR-5, 48 h, read-out: Activity; method in brief: as §1
HL-60(TB) = experiment: Cytotoxicity against human HL-60(TB) cells assessed as cell growth at 10 uM after 48 hrs by SRB assay; type: functional; settings: HL-60, 48 h, read-out: Activity
Method in brief: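 NCI 60-cell panel first-stage screen at a single dose in the HL-60(TB) leukemia line. Cellular protein was measured by sulforhodamine B colorimetry after 48 h of drug exposure. Growth was referenced to a time-zero cell control and to plates not exposed to drug.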

DU-145 = experiment: Cytotoxicity against human DU145 cells assessed as cell growth at 10 uM after 48 hrs by SRB assay; type: functional; settings: DU-145, 48 h, read-out: Activity
Method in brief: (§3)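 NCI 60-cell-line screen, first stage: compound at a single dose of […] (unit as printed) for 48 h. Cellular protein was measured by sulforhodamine B colorimetry. Growth was determined using a time-zero cell control and plates not exposed to drug.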

OVCAR-8 = experiment: Cytotoxicity against human OVCAR8 cells assessed as growth inhibition after 48 hrs by SRB assay; type: functional
Method in brief: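 NCI 60-cell-line screen, five-dose stage: each cell line exposed for 48 h to five concentrations spanning five log steps; cellular protein measured by sulforhodamine B colorimetry. A time-zero cell control and plates without drug are used to derive GI50, TGI and LC50 from log-concentration dose-response curves.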

NCI-H460 = experiment: Cytotoxicity against human NCI-H460 cells assessed as cell growth at 10 uM after 48 hrs by SRB assay; type: functional; settings: NCI-H460, 48 h, read-out: Activity; method in brief: as §1
HCT-15 = experiment: Cytotoxicity against human HCT15 cells assessed as cell growth at 10 uM after 48 hrs by SRB assay; type: functional; settings: HCT-15, 48 h, read-out: Activity
RPMI-8226 = experiment: Cytotoxicity against human RPMI8226 cells assessed as cell growth at 10 uM after 48 hrs by SRB assay; type: functional; settings: RPMI-8226, 48 h, read-out: Activity; method in brief: as §1
SK-MEL-5 = experiment: Cytotoxicity against human SK-MEL-5 cells assessed as cell growth at 10 uM after 48 hrs by SRB assay; type: functional; settings: SK-MEL-5, 48 h, read-out: Activity; method in brief: as §1
SN12C = experiment: Cytotoxicity against human SN12C cells assessed as cell growth at 10 uM after 48 hrs by SRB assay; type: functional; settings: read-out: Activity; method in brief: as §1
LOX IMVI = experiment: Cytotoxicity against human LOXIMVI cells assessed as cell growth at 10 uM after 48 hrs by SRB assay; type: functional; settings: read-out: Activity; method in brief: as §3
HCC 2998 = experiment: Cytotoxicity against human HCC2998 cells assessed as cell growth at 10 uM after 48 hrs by SRB assay; type: functional; settings: HCC 2998, 48 h, read-out: Activity
T47D = experiment: Cytotoxicity against human T47D cells assessed as cell growth at 10 uM after 48 hrs by SRB assay; type: functional; settings: read-out: Activity; method in brief: as §2
[3] = Cytotoxicity against human NCI-ADR-RES cells assessed as cell growth at 10 uM after 48 hrs by SRB assay; type: functional; settings: read-out: Activity; method in brief: as §1
A498 = experiment: Cytotoxicity against human A498 cells assessed as cell growth at 10 uM after 48 hrs by SRB assay; type: functional; settings: A498, 48 h, read-out: Activity
MOLT-4 = experiment: Cytotoxicity against human MOLT4 cells assessed as cell growth at 10 uM after 48 hrs by SRB assay; type: functional; settings: MOLT-4, 48 h, read-out: Activity; method in brief: as §1
HCT-116 = experiment: Cytotoxicity against human HCT116 cells assessed as cell growth at 10 uM after 48 hrs by SRB assay; type: functional; settings: HCT-116, 48 h, read-out: Activity
HOP-92 = experiment: Cytotoxicity against human HOP92 cells assessed as cell growth at 10 uM after 48 hrs by SRB assay; type: functional; settings: HOP-92, 48 h, read-out: Activity; method in brief: as §3
PC-3 = experiment: Cytotoxicity against human PC3 cells assessed as cell growth at 10 uM after 48 hrs by SRB assay; type: functional; settings: PC-3, 48 h, read-out: Activity; method in brief: as §1
[4] = Cytotoxicity against human OVCAR4 cells assessed as cell growth at 10 uM after 48 hrs by SRB assay; type: functional; settings: OVCAR-4, 48 h, read-out: Activity; method in brief: as §1
Malme-3M = experiment: Cytotoxicity against human MALME-3M cells assessed as cell growth at 10 uM after 48 hrs by SRB assay; type: functional; settings: read-out: Activity
[5] = target: Telomerase reverse transcriptase (Homo sapiens) (UniProt O14746); experiment: Inhibition of human tert transcriptional activity assessed as SEAP activity at 1 uM after 24 hrs by SEAP reporter assay; set-up: scale not given: the % may be the effect or the level left
Method in brief: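 Reporter assay for hTERT transcriptional activity using secreted alkaline phosphatase. About 2 × 10³ cells per well were grown for 24 h at 37 °C, then given fresh medium. Buffer was added to the medium: 2 M diethanolamine, 1 mM MgCl2 and 20 mM L-homoarginine. p-Nitrophenyl phosphate was added to 12 mM final. The rate of absorbance increase was read at 405 nm.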

[6] = Cytotoxicity against human H1299 cells assessed as cell viability at 10 uM after 48 hrs by MTT assay; type: functional; settings: NCI-H1299, 48 h, read-out: Activity
Method in brief: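 About 2×10³ H1299 cells per well were grown for 24 h at 37 °C in 5% CO2. Compound was dissolved in DMSO immediately before use, diluted in complete medium and left on cells for 48 h. MTT was then added for 4 h at 37 °C, followed by SDS/DMF lysis buffer for 16 h at 37 °C. Absorbance was read at 550 nm.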

RXF 393 = experiment: Cytotoxicity against human RXF393 cells assessed as cell growth at 10 uM after 48 hrs by SRB assay; type: functional; settings: RXF 393, 48 h, read-out: Activity; method in brief: as §1
COLO 205 = experiment: Cytotoxicity against human COLO205 cells assessed as cell growth at 10 uM after 48 hrs by SRB assay; type: functional; settings: COLO 205, 48 h, read-out: Activity
BT-549 = experiment: Cytotoxicity against human BT549 cells assessed as cell growth at 10 uM after 48 hrs by SRB assay; type: functional; settings: BT-549, 48 h, read-out: Activity; method in brief: as §3

Sequence of Telomerase reverse transcriptase (Homo sapiens) (O14746 whole entry): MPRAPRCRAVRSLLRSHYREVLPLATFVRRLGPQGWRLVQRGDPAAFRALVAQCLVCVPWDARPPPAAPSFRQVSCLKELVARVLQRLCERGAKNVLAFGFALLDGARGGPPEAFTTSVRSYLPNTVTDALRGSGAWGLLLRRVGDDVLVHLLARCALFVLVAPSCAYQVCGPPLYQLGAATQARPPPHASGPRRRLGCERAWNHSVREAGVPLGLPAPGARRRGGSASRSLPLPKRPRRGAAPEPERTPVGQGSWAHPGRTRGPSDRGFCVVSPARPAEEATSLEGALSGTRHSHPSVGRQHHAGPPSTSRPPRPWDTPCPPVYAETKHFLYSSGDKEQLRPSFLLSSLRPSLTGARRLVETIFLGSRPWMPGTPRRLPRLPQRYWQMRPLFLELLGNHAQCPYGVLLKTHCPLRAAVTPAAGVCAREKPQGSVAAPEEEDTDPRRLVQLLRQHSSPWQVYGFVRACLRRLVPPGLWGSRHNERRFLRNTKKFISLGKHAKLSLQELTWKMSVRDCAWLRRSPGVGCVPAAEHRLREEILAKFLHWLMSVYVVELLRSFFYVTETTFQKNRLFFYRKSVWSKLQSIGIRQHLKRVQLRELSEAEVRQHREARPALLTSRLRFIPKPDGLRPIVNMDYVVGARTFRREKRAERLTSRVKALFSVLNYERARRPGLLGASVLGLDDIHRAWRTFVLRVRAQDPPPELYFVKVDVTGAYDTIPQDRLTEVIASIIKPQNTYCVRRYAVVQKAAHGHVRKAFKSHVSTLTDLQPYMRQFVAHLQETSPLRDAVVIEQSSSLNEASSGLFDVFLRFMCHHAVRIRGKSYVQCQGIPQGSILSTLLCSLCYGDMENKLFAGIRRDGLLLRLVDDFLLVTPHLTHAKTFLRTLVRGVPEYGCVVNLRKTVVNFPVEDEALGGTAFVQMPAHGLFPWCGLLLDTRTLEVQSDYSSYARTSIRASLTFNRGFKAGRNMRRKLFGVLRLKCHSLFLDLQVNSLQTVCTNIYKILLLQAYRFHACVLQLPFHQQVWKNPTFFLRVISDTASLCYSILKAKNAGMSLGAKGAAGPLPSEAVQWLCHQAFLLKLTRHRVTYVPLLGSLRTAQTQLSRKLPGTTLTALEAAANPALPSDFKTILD

| SMILES | growth at 10 µM (CCRF-CEM) | growth at 10 µM (OVCAR-3) | growth at 10 µM [1] | growth at 10 µM [2] | growth at 10 µM (HL-60(TB)) | growth at 10 µM (DU-145) | growth inhibition (GI) (OVCAR-8) | GI50 (OVCAR-8; OVCAR-8, 48 h) | TGI (OVCAR-8; OVCAR-8, 48 h) | growth at 10 µM (NCI-H460) | growth at 10 µM (HCT-15) | growth at 10 µM (RPMI-8226) | growth at 10 µM (SK-MEL-5) | growth at 10 µM (SN12C) | growth at 10 µM (LOX IMVI) | growth at 10 µM (HCC 2998) | growth at 10 µM (T47D) | growth at 10 µM [3] | growth at 10 µM (A498) | growth at 10 µM (MOLT-4) | also measured |
| --- | --- | --- | --- | --- | --- | --- | --- | --- | --- | --- | --- | --- | --- | --- | --- | --- | --- | --- | --- | --- | --- |
| CCSc1nc2ccc3c(c2[nH]1)C(=O)c1ccccc1C3=O | 36.9% | 69.3% | 112% | 85.4% | 62.6% | 64.5% | Dose-dependent effect | 15.1 µM | > 100 µM | 38.8% | 32.3% | 28.5% | 63.9% | 67.9% | 36.7% | 89.4% | 30.8% | 85.7% | 75.5% | 101% | LC50 (OVCAR-8; OVCAR-8, 48 h): > 100 µM; growth at 10 µM (HCT-116): 68.8%; growth at 10 µM (HOP-92): 75.3%; growth at 10 µM (PC-3): 53.8%; growth at 10 µM [4]: 55%; growth at 10 µM (Malme-3M): 63.3%; Activity [5]: 100%; viability at 10 µM [6]: 127%; growth at 10 µM (RXF 393): 99.9%; growth at 10 µM (COLO 205): 71.8%; growth at 10 µM (BT-549): 55.8% |
| CN(C)CCCSc1nc2ccc3c(c2[nH]1)C(=O)c1ccccc1C3=O | 8.49% | 59.3% | 114% | 87.9% | 12.7% | 36.4% | Dose-dependent effect | 6.12 µM | 21.5 µM | 23.2% | 36.3% | -13.7% | 62.5% | 37.7% | 28.6% | 72.7% | 45.8% | 54.3% | 76.2% | -2.9% | growth at 10 µM (HCT-116): 27.6%; growth at 10 µM (HOP-92): 16%; growth at 10 µM (PC-3): 36.7%; growth at 10 µM [4]: 29.7%; growth at 10 µM (Malme-3M): 88.2%; Activity [5]: 100%; viability at 10 µM [6]: 79%; growth at 10 µM (RXF 393): 38.4%; growth at 10 µM (COLO 205): 62%; growth at 10 µM (BT-549): 75.8% |
